Measurements as given in ChEMBL document CHEMBL2375292, “Biaryl tetrazolyl ureas as inhibitors of endocannabinoid metabolism: modulation at the N-portion and distal phenyl ring” (Eur J Med Chem, 2013).

Columns and labels:
[1] = biological target: T1, Transient receptor potential cation channel subfamily A member 1 (Rattus norvegicus, UniProt Q6RI86); assay: Antagonist activity at rat TRPA1 receptor expressed in HEK293 cells assessed as inhibition of allyl isothiocyanate-induced intracellular Ca2+ elevation incubated for 5 mins prior to allyl isothiocyanate-stimulation by spectrofluorimetric analysis; type: cell-based
T1 sequence (Q6RI86 whole entry): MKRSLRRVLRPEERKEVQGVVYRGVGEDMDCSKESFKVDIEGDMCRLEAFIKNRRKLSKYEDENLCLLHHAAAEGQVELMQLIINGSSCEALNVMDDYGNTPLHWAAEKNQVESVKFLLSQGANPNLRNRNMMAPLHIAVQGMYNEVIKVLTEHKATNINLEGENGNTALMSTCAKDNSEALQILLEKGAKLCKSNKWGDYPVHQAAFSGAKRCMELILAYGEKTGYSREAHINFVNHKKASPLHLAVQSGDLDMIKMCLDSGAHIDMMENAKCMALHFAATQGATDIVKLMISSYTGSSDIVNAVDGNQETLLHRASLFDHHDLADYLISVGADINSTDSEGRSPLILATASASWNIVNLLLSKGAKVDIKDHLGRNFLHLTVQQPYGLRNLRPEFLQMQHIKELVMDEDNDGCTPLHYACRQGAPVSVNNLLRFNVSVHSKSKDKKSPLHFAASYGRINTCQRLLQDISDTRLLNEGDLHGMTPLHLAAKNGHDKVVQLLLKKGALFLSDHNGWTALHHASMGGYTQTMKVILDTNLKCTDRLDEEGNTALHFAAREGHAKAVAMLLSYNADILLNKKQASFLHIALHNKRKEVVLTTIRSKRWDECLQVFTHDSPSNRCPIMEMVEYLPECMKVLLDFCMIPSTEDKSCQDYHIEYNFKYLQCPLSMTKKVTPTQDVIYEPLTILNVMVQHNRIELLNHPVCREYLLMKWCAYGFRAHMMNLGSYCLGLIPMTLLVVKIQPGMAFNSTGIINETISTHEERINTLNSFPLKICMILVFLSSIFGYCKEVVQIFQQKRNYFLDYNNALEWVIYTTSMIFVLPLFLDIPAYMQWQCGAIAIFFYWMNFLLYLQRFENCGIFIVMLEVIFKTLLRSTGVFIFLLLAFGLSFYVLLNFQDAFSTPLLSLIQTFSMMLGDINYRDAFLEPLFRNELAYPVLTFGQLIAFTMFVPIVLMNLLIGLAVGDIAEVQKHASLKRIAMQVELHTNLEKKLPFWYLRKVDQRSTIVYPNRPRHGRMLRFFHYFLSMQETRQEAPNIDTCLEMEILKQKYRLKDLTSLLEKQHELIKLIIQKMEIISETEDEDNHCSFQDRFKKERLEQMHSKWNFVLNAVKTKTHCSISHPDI
How it was run: (§1)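 Fluo-4-loaded HEK293 cells stably expressing human TRPV1 or rat TRPA1, in Tyrode's buffer pH 7.4, received test compound in the cuvette 5 min before agonist: capsaicin 0.1 µM for TRPV1, AITC 100 µM for TRPA1. The [Ca²⁺]i rise with agonist alone was set to 100%. IC50 came from a variable-slope sigmoidal fit. Untransfected-cell signal was subtracted.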

[2] = biological target: T2, Fatty-acid amide hydrolase 1 (Rattus norvegicus, UniProt P97612); assay: Inhibition of FAAH in rat brain membranes assessed as [14C]AEA hydrolysis to [14C]Ethanolamine after 30 mins by scintillation counting analysis; type: cell membranes
T2 sequence (P97612 whole entry): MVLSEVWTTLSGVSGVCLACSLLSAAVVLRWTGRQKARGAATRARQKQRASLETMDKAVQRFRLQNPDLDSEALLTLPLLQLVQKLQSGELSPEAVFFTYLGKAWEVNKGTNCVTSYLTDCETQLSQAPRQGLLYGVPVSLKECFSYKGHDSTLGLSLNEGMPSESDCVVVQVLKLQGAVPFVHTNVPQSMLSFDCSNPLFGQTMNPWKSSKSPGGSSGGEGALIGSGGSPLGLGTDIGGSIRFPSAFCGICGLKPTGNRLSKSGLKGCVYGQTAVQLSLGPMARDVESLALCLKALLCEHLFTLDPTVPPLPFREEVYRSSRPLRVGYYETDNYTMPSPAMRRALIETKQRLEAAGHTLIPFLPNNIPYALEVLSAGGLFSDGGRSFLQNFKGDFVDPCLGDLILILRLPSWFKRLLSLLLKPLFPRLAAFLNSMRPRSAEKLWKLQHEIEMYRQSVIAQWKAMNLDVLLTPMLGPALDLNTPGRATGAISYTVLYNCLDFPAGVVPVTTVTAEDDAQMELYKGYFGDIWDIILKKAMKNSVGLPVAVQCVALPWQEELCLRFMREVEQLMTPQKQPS
How it was run: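 Rat brain membranes were incubated with [¹⁴C]AEA in 50 mM Tris-HCl pH 9 for 30 min at 37 °C. Released [¹⁴C]ethanolamine in the aqueous phase was counted by scintillation after CHCl₃/CH₃OH 2/1 extraction. IC50 was the concentration giving 50% inhibition.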

[3] = biological target: T3, Transient receptor potential cation channel subfamily V member 1 (Homo sapiens, UniProt Q8NER1); assay: Antagonist activity at human TRPV1 receptor expressed in HEK293 cells assessed as inhibition of capsaicin-induced intracellular Ca2+ elevation incubated for 5 mins prior to capsaicin-stimulation by spectrofluorimetric analysis; type: cell-based; how it was run: as §1
T3 sequence (Q8NER1 whole entry): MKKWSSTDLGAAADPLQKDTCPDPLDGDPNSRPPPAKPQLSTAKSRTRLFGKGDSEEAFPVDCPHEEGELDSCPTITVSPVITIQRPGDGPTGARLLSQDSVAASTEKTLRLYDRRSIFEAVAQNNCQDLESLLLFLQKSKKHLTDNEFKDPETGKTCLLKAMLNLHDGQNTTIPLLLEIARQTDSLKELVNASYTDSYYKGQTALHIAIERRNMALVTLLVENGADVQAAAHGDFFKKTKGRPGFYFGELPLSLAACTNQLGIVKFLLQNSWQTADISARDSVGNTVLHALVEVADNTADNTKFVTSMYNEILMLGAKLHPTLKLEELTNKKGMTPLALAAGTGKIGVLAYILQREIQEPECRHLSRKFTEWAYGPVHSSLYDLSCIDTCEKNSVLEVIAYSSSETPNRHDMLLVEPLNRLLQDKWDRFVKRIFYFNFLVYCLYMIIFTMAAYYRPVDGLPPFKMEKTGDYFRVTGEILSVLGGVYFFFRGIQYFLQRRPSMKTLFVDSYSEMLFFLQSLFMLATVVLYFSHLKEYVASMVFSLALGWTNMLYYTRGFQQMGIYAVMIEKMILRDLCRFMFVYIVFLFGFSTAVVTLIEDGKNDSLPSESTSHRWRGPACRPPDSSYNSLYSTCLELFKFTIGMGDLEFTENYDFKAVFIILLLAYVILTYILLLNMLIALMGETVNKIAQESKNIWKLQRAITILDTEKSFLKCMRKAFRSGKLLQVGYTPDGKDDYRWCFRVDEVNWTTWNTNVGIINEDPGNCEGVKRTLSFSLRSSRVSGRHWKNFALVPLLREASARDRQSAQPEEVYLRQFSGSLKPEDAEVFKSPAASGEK

[4] = biological target: TRPA1 (Rattus norvegicus); assay: Agonist activity at GDH-tagged rat TRPA1 receptor expressed in HEK293F cells assessed as increase in intracellular Ca2+ concentration by Fluo-4 spectrofluorimetric assay
[5] = biological target: T3, Transient receptor potential cation channel subfamily V member 1; assay: Agonist activity at human TRPV1 receptor expressed in HEK293 cells assessed as increase in intracellular Ca2+ concentration by spectrofluorimetric analysis relative to ionomycin; type: cell-based
How it was run: (§2)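 HEK293 cells stably transfected with human TRPV1 or rat TRPA1 cDNA (pcDNA3, G-418 selection) were loaded 1 h at room temperature with Fluo-4-AM, washed and suspended in Tyrode's buffer pH 7.4. [Ca²⁺]i was read by stirred-cuvette spectrofluorimetry before and after adding test compound at various concentrations. Signal from untransfected cells was subtracted. Efficacy was taken as percent of ionomycin (4 µM) for TRPV1 and percent of allyl isothiocyanate (100 µM) for TRPA1; EC50 was also derived.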

[6] = biological target: T1, Transient receptor potential cation channel subfamily A member 1; assay: Agonist activity at rat TRPA1 receptor expressed in HEK293 cells assessed as increase in intracellular Ca2+ concentration by spectrofluorimetric analysis; type: cell-based; how it was run: as §2
[7] = biological target: T3, Transient receptor potential cation channel subfamily V member 1; assay: Agonist activity at human TRPV1 receptor expressed in HEK293 cells assessed as increase in intracellular Ca2+ concentration by spectrofluorimetric analysis; type: cell-based; how it was run: as §2
[8] = biological target: Transient receptor potential cation channel subfamily A member 1 (Rattus norvegicus) (UniProt Q6RI86); assay: Agonist activity at rat TRPA1 receptor expressed in HEK293 cells assessed as increase in intracellular Ca2+ concentration by spectrofluorimetric analysis relative to allyl isothiocyanate; type: cell-based; how it was run: as §2
Sequence of Transient receptor potential cation channel subfamily A member 1 (Rattus norvegicus) (Q6RI86 whole entry): as the sequence (Q6RI86 whole entry) above

[9] = Selectivity ratio of IC50 for FAAH in rat brain membranes to IC50 for MAGL (unknown origin); type: cell membranes
Monoglyceride lipase = biological target: T4, Monoglyceride lipase (Homo sapiens, UniProt Q99685); assay: Inhibition of MAGL (unknown origin) expressed in African green monkey COS7 cell cytosolic fraction assessed as [3H]2-AG hydrolysis to [3H]arachidonic acid after 20 mins by beta counting analysis; parameters: species or system COS-7
T4 sequence (Q99685 whole entry): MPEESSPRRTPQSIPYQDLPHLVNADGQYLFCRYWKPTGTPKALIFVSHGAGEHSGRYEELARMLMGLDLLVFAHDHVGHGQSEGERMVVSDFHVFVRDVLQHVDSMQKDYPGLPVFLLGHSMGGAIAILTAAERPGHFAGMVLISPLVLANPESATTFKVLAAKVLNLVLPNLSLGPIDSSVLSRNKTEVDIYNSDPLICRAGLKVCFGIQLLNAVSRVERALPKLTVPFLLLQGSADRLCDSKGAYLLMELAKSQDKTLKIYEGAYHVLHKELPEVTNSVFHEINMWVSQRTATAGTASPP

[10] = biological target: T5, Diacylglycerol lipase-alpha (Homo sapiens) (UniProt Q9Y4D2); assay: Activation of human recombinant DAGLalpha expressed in African green monkey COS7 cells assessed as increase in N-oleoylethanolamine level per mg of extracted lipid at 3 uM preincubated for 10 mins measured after 20 mins by LC-MS analysis (reference value: 1.08 +/- 0.17 pmol); type: cell-based; settings: COS-7
T5 sequence (whole entry): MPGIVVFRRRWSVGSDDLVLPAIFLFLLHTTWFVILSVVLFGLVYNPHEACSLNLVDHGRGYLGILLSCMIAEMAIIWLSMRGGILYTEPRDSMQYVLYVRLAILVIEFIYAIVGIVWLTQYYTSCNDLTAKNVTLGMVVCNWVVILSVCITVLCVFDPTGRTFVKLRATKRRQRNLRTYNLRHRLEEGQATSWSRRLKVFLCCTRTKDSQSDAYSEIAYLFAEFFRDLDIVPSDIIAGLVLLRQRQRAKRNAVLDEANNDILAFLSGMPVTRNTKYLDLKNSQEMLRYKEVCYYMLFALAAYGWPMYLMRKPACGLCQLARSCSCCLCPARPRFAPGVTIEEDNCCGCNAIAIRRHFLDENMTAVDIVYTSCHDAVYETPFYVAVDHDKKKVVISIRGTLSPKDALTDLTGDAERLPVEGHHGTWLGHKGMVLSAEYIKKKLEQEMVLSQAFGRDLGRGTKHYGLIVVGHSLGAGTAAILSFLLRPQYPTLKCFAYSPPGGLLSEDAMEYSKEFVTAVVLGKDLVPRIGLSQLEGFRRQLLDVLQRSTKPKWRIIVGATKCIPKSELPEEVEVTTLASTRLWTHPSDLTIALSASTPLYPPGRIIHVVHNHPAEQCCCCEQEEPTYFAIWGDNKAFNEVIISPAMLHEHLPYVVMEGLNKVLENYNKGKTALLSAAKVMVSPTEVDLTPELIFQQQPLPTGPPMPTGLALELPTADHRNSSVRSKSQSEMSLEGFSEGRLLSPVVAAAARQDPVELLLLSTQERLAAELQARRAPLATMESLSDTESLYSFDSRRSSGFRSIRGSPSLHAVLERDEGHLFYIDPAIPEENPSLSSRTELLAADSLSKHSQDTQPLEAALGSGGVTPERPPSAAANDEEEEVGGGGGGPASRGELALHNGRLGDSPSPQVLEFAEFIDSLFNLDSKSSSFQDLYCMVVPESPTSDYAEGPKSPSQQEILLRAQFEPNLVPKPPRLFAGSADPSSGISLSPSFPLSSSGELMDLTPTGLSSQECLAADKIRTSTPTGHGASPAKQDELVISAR
How it was run: (§3)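 About 10⁶ COS-7 cells overexpressing human recombinant DAGL-α per data point. Cells were preincubated 10 min with compound, then incubated 20 min at 37 °C with vehicle or ionomycin 3 µM. They were then homogenized in CHCl₃/CH₃OH/Tris-HCl 50 mM pH 7.4 (2/1/1) containing 5 pmol each of d⁸-AEA, d⁵-2-AG and d⁴-OEA as internal standards. Results in pmol/mg lipid extracted, means ± SD, n = 4.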

[11] = biological target: T5, Diacylglycerol lipase-alpha (Homo sapiens); assay: (§4) Activation of human recombinant DAGLalpha expressed in African green monkey COS7 cells assessed as increase in 2-arachidonoylglycerol level per mg of extracted lipid at 3 uM preincubated for 10 mins measured after 20 mins by LC-MS analysis (reference value: 2.82 +/- 0.75 pmol); type: cell-based; settings: COS-7; how it was run: as §3
[12] = biological target: T5, Diacylglycerol lipase-alpha (Homo sapiens); assay: Activation of human recombinant DAGLalpha expressed in African green monkey COS7 cells assessed as increase in anandamide level per mg of extracted lipid at 3 uM preincubated for 10 mins measured after 20 mins by LC-MS analysis (reference value: 0.16 +/- 004 pmol); type: cell-based; settings: COS-7; how it was run: as §3
[13] = biological target: T5, Diacylglycerol lipase-alpha (Homo sapiens); assay: Activation of human recombinant DAGLalpha expressed in African green monkey COS7 cells assessed as increase in anandamide level per mg of extracted lipid at 1 uM preincubated for 10 mins measured after 20 mins by LC-MS analysis in presence of ionomycin (reference value: 0.16 +/- 004 pmol); type: cell-based; settings: COS-7
How it was run: (§5)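 About 10⁶ COS-7 cells overexpressing human recombinant DAGL-α per point, preincubated 10 min with test compound or not, then 20 min at 37 °C with vehicle or ionomycin 3 µM. Cells homogenized in CHCl₃/CH₃OH/Tris-HCl 50 mM pH 7.4 (2/1/1) with 5 pmol d⁸-AEA, d⁵-2-AG and d⁴-OEA as internal standards. Levels in pmol/mg lipid extracted, mean ± SD, n = 4.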

[14] = biological target: T5, Diacylglycerol lipase-alpha (Homo sapiens); assay: as §4, with “1” for “3”, “analysis in presence of ionomycin” for “analysis”; type: cell-based; settings: COS-7; how it was run: as §5
[15] = biological target: T5, Diacylglycerol lipase-alpha (Homo sapiens); assay: Activation of human recombinant DAGLalpha expressed in African green monkey COS7 cells assessed as increase in N-oleoylethanolamine level per mg of extracted lipid at 1 uM preincubated for 10 mins measured after 20 mins by LC-MS analysis in presence of ionomycin (reference value: 1.08 +/- 0.17 pmol); type: cell-based; settings: COS-7; how it was run: as §5

IC50 [1] [µM]	IC50 [2] [nM]	IC50 [3] [µM]	EC50 [4] [nM]	Efficacy [5] [%]	EC50 [6] [µM]	EC50 [7] [nM]	Efficacy [8] [%]	Ratio IC50 [9]	IC50 (Monoglyceride lipase) [nM]	Activity [13] [pmol]	Activity [14] [pmol]	Activity [15] [pmol]	SMILES	Activity [10] [pmol]	Activity [11] [pmol]	Activity [12] [pmol]
15.4	96.3	9.2	150	33.6	0.15	250	45.2						CN(C(=O)n1nnc(Cc2ccc(-c3ccccc3)cc2)n1)C1CCCCC1			
41	9.7	> 100		< 10	32.8		233	39	> 1000				Cc1cccc(-c2ccc(Cc3nnnn3C(=O)N(C)C)cc2)c1			
													C[C@H](CCC(=O)O)C[C@H](C)C[C@H](C)C(=O)/C=C(\O)[C@H](C)C[C@H](C)C/C=C/[C@@H](C)[C@@H](O)[C@@H](C)[C@@H](O)C[C@@H]1CC[C@@](C)([C@H]2CC[C@@](C)([C@@H](C)O)O2)O1	3.99	15.7	0.37
98.9	12	> 100		< 10			< 10		10	0.41	413	7.25	CN(C)C(=O)n1nnc(Cc2ccc(-c3cccc(O)c3)cc2)n1			
